Reference: ChEMBL document CHEMBL1914430, “Synthesis of some new 1,3,5-trisubstituted pyrazolines bearing benzene sulfonamide as anticancer and anti-inflammatory agents” (Bioorg Med Chem Lett, 2011)
Calls of active or inactive are those of the source. The calls are words filed in the database; no cut-off is given here.

Key:
[1] = system: Rattus norvegicus; assay: Toxicity in Wistar rat assessed as appearance of ulcerogenic lesions in stomach at 60 mg/kg, po; type: organism-based; parameters: dose 60 mg/kg, route oral; conditions: in vivo
Procedure, shortened: (§1)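 Wistar rats, 160–220 g, fasted 24 h, six per group. Compound given orally at 60 mg/kg as a suspension in 1% w/v CMC (10 mL/kg); controls got vehicle only. Animals were killed under ether anaesthesia 6 h after treatment, and stomachs were opened along the greater curvature and examined for lesions and bleeding.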

[2] = system: Rattus norvegicus; assay: Antiinflammatory activity in Wistar rat assessed as inhibition of carrageenan-induced hind paw edema at 20 mg/kg, po administered 30 mins before carrageenan challenge measured after 5 hrs by plethysmometer; type: functional
Procedure, shortened: (§2)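 Wistar rats of either sex, 150–175 g, fasted 16 h, n = 6 per group. Compound given orally at 20 mg/kg as a suspension in 1% CMC in water (10 mL/kg); controls got vehicle only. After 30 min, 0.1 mL of 1% carrageenan in saline was injected subplantar into the left hind paw. Paw volume was measured by plethysmometer at 0, 3 and 5 h. Inhibition = (1 − Vt/Vc) × 100, reported as mean ± SEM.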

[3] = system: Rattus norvegicus; assay: Antiinflammatory activity in Wistar rat assessed as inhibition of carrageenan-induced hind paw edema at 20 mg/kg, po administered 30 mins before carrageenan challenge measured after 3 hrs by plethysmometer; type: functional; procedure, shortened: as §2
[4] = system: Rattus norvegicus; assay: Toxicity in Wistar rat assessed as appearance of ulcerogenic bleeding in stomach at 60 mg/kg, po; type: organism-based; parameters: dose 60 mg/kg, route oral; conditions: in vivo; procedure, shortened: as §1
[5] = molecular target: Prostaglandin G/H synthase 1 (Bos taurus) (UniProt O62664); assay: Inhibition of bovine COX1 assessed as PGE2 production preincubated for 10 mins by ELISA
Chain of Prostaglandin G/H synthase 1 (Bos taurus) (O62664 whole entry): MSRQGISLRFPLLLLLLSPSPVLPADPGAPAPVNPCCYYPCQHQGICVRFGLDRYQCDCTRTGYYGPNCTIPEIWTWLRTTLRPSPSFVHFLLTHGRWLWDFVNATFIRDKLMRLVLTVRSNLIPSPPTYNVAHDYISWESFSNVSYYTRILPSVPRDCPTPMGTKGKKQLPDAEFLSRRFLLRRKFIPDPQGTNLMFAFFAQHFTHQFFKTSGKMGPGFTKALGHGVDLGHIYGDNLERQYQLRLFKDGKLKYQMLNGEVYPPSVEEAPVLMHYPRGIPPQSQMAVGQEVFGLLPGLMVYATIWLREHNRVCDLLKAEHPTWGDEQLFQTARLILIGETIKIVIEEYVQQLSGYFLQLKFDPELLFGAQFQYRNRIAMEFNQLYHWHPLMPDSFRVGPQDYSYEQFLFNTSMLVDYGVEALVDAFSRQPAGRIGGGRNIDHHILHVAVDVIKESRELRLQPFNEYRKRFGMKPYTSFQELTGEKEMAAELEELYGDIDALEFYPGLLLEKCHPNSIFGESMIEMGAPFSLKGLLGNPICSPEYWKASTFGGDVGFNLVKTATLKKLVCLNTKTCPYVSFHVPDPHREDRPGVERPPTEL
Procedure, shortened: (§3)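 In vitro inhibition of bovine COX-1 and COX-2 measured with a COX inhibitor screening kit, following the Gierse et al. method.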

[6] = molecular target: Prostaglandin G/H synthase 2 (Bos taurus) (UniProt O62698); assay: Inhibition of bovine COX2 assessed as PGE2 production preincubated for 10 mins by ELISA; procedure, shortened: as §3
Chain of Prostaglandin G/H synthase 2 (Bos taurus) (O62698 whole entry): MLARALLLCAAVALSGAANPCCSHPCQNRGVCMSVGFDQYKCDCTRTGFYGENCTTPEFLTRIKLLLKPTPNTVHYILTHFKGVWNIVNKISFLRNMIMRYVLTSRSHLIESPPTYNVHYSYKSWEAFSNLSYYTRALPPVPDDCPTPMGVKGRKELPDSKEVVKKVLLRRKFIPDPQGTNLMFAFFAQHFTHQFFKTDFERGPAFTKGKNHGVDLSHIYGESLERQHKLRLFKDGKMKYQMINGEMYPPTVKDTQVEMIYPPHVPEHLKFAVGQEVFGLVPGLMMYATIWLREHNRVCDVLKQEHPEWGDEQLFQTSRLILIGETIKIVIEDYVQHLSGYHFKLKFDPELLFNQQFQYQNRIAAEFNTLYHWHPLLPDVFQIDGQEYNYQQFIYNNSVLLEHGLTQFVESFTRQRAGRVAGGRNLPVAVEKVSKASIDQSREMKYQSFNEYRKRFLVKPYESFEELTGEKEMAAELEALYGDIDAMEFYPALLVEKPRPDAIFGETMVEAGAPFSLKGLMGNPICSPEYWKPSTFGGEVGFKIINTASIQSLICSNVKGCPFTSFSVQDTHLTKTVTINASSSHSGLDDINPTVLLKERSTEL

Row | inhibition [5] | inhibition [6] | Compound | Activity [1] | inhibition in vivo at 20 mg/kg [2] [%] | inhibition in vivo at 20 mg/kg [3] [%] | Activity [4]
1 | inactive | Active | COc1cc(C)c(Cl)cc1C1=NN(c2ccc(S(N)(=O)=O)cc2)C(c2ccc(N(C)C)cc2)C1 (stereo not drawn) | Non-toxic | 95.2 | 78.9 | Non-toxic
2 |  |  | COc1cc(C)c(Cl)cc1C1=NN(c2ccc(S(N)(=O)=O)cc2)C(c2cc(OC)c(OC)c(OC)c2)C1 (stereo not drawn) |  | 21.4 | 34.2 | 
